Data as given in ChEMBL document CHEMBL3091343, “Nicotinamide phosphoribosyltransferase inhibitors, design, preparation, and structure-activity relationship” (J Med Chem, 2013).

Columns and labels:
A2780 = assay: Cytotoxicity against human A2780 cells assessed as growth inhibition after 72 hrs by WST-1 assay; format: functional, cell-based; details: A2780, 72 h
MCF7 = assay: Cytotoxicity against human MCF-7 cells assessed as growth inhibition after 72 hrs by WST-1 assay; format: functional, cell-based; details: MCF7, 72 h
[1] = molecular target: Nicotinamide phosphoribosyltransferase (Homo sapiens, UniProt P43490); assay: Inhibition of NAMPT in human HepG2 cells using [14C]-nicotinamide/PRPP as substrate assessed as formation of [14C]-nicotinamide mononucleotide after 1 hr by liquid scintillation counting analysis; format: cell-based
Plasma = assay: Metabolic stability in mouse plasma assessed as compound hydrolysis; format: ADME, cell-free
[2] = Toxicity in ip dosed NMRI mouse assessed as blood cell count administered as bid for 5 days; format: organism-based; details: in vivo
[3] = AUC in NMRI mouse at 50 mg/kg, iv; format: ADME, organism-based; set-up: dose 50 mg/kg, route intravenous; details: plasma
Procedure, shortened: (§1)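 Mouse PK after a single i.v. dose. Plasma proteins were precipitated with acetonitrile containing internal standard (3:1 v/v). Samples were analysed by UPLC-MS/MS on a C18 column at 40°C with an acetonitrile–0.05% formic acid gradient, using positive electrospray MRM. Parameters were derived by non-compartmental analysis.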

[4] = Toxicity in ip dosed NMRI mouse assessed as body weight loss administered as bid for 5 days; format: organism-based; details: in vivo
[5] = Clearance in NMRI mouse at 50 mg/kg, iv; format: ADME, organism-based; set-up: dose 50 mg/kg, route intravenous; details: in vivo; procedure, shortened: as §1
HCT-116 [6] = assay: Resistance factor, ratio of IC50 for APO866-resistant human HCT116 cells to IC50 for human HCT116 cells; format: functional
[7] = Cmax in NMRI mouse at 50 mg/kg, iv; format: ADME, organism-based; set-up: dose 50 mg/kg, route intravenous; details: in vivo; procedure, shortened: as §1
[8] = Half life in NMRI mouse at 50 mg/kg, iv; format: ADME, organism-based; set-up: dose 50 mg/kg, route intravenous; details: in vivo; procedure, shortened: as §1
[9] = Tmax in NMRI mouse at 50 mg/kg, iv; format: ADME, organism-based; set-up: dose 50 mg/kg, route intravenous; details: in vivo; procedure, shortened: as §1
[10] = Apparent volume of distribution in NMRI mouse at 50 mg/kg, iv; format: ADME, organism-based; set-up: dose 50 mg/kg, route intravenous; details: in vivo, read-out: Vz; procedure, shortened: as §1
HCT-116 [11] = assay: Cytotoxicity against human HCT116 cells assessed as growth inhibition after 72 hrs by WST-1 assay; format: functional, cell-based; details: HCT-116, 72 h
HCT-116 [12] = assay: Cytotoxicity against APO866-resistant human HCT116 cells assessed as growth inhibition after 72 hrs by WST-1 assay; format: functional, cell-based; details: HCT-116, 72 h

Nicotinamide phosphoribosyltransferase, sequence (P43490 whole entry): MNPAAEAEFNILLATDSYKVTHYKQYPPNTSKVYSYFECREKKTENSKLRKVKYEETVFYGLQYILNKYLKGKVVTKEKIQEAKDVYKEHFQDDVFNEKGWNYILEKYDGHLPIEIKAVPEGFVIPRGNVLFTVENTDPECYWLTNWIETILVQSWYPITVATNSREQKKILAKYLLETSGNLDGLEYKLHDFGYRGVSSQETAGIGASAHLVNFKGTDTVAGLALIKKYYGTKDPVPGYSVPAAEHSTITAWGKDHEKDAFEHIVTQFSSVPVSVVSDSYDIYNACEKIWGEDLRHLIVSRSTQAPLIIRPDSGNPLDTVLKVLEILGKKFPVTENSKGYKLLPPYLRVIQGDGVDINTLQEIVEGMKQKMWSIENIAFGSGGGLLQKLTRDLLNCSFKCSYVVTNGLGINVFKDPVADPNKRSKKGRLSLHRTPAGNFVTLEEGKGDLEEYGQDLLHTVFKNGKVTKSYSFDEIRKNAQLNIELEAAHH

Compound | IC50 (A2780) | IC50 (MCF7) | also measured
O=C(NCCCCCS(=O)(=O)N(OCCN1CCOCC1)C1CCCCC1)Nc1ccncc1 | 3.4 nM | 28 nM | 
O=C1C(=O)C(Nc2ccncc2)C1NCCCCCS(=O)(=O)N(OCCN1CCOCC1)C1CCCC1 (stereo not given) | 0.38 nM | 46.3 nM | 
N#CNC(=Nc1ccncc1)NCCCCCCC(=O)NOC1CCCCC1 | 35 nM | 940 nM | IC50 [1]: 1.1 nM
N#CNC(=Nc1ccncc1)NCCCCCCS(=O)(=O)NOCC1CCCCC1 | 0.16 nM | 3.4 nM | IC50 [1]: 2.4 nM
O=C1C(=O)C(Nc2ccncc2)C1NCCCCCCS(=O)(=O)N(CCN1CCOCC1)OCC1CCCCC1 (stereo not given) | 0.73 nM | 10.8 nM | 
O=C1C(=O)C(Nc2ccncc2)C1NCCCCCCS(=O)(=O)N(OCCN1CCOCC1)C1CCCC1 (stereo not given) | 0.59 nM | 13.7 nM | 
O=C1C(=O)C(Nc2ccncc2)C1NCCCCCCS(=O)(=O)N(OCCN1CCOCC1)C1CCC1 (stereo not given) | 0.2 nM | 29.1 nM | 
N#C/N=C(\NCCCCCCCS(=O)(=O)N(OCCN1CCOCC1)C1CCCCC1)Nc1ccncc1 | 0.089 nM | 0.29 nM | 
N#C/N=C(\NCCCCCCS(=O)(=O)N(CCCN1CCOCC1)C1CCC1)Nc1ccncc1 | 0.091 nM | 0.1 nM | 
C[C@@H](CCCCCN/C(=N\C#N)Nc1ccncc1)C(=O)NOC1CCCCC1 | 0.08 nM | 1 nM | 
O=C(NCCCCCS(=O)(=O)N(OCCN1CCOCC1)C1CCC1)NCc1cccnc1 | 13 nM | 49 nM | 
O=C1C(=O)C(Nc2ccncc2)C1NCCCCCCCS(=O)(=O)N(OCCN1CCOCC1)C1CCCCC1 (stereo not given) | 0.49 nM | 8 nM | IC50 [1]: 3.6 nM
O=C(CCCCCCNc1c(Nc2ccncc2)c(=O)c1=O)N(OCCN1CCOCC1)C1CCCCC1 | 0.03 nM |  | 
N#C/N=C(\NCCCCCCCC(=O)N(Cc1ccccc1)OCCN1CCOCC1)Nc1ccncc1 | 0.01 nM |  | IC50 [1]: 4.4 nM
N#C/N=C(\NCCCCCCS(=O)(=O)N(CCN1CCOCC1)OCc1ccccc1)Nc1ccncc1 | 0.053 nM | 0.63 nM | 
O=C(NCCCCCCS(=O)(=O)N(OCCN1CCOCC1)C1CCCC1)NCc1cccnc1 | 0.58 nM | 5.8 nM | 
N#C/N=C(\NCCCCC[C@H](Cc1ccccc1)C(=O)NOC1CCCCC1)Nc1ccncc1 | 0.22 nM | 1.7 nM | Stability (Plasma): Unstable
N#C/N=C(\NCCCCCCC(=O)N(Cc1ccccc1)OC1CCCCC1)Nc1ccncc1 | 0.055 nM | 1 nM | IC50 [1]: 38.5 nM
O=C1C(=O)C(Nc2ccncc2)C1NCCCCCCC(=O)N(Cc1ccccc1)OCCN1CCOCC1 (stereo not given) | 0.29 nM | 12.3 nM | 
N#C/N=C(\NCCCCCCC(=O)N(OCCN1CCOCC1)C1CCCCC1)Nc1ccccc1 | 98 nM | 1020 nM | 
O=C(NCCCCCCS(=O)(=O)N(OCCN1CCOCC1)C1CCCCC1)Nc1ccncc1 | 0.25 nM | 0.05 nM | MTD at 120 h [2]: < 10 mg/kg; AUC [3]: 7020 ng·h/mL; MTD at 120 h [4]: < 10 mg/kg; clearance [5]: 118 mL/min/kg; Ratio IC50 (HCT-116 [6]): 128; Cmax [7]: 14800 ng/mL; half-life [8]: 27 min; IC50 [1]: 49 nM; Tmax [9]: 4.8 min; Vd [10]: 4.6 L/kg; IC50 (HCT-116 [11]): 5.3 nM; IC50 (HCT-116 [12]): > 5000 nM
O=C1C(=O)C(Nc2ccncc2)C1NCCCCCC(=O)N(Cc1ccccc1)OCCN1CCOCC1 (stereo not given) | 0.68 nM | 23 nM | 
N#C/N=C(\NCCCCCCS(=O)(=O)N(OCCN1CCOCC1)C1CCC1)Nc1ccncc1 | 0.049 nM | 0.007 nM | 

Compound | IC50 (A2780) | IC50 (MCF7) | also measured
O=C(CCCCCCNC(=S)NCc1cccnc1)N(OCCN1CCOCC1)C1CCCCC1 | 0.91 nM | 5.5 nM | IC50 [1]: 8.2 nM
N#C/N=C(\NCCCCCS(=O)(=O)N(OCCN1CCOCC1)C1CCCCC1)Nc1ccncc1 | 0.011 nM | 0.036 nM | 
O=C(NCCCCCCS(=O)(=O)N(CCN1CCOCC1)CC1CCCCC1)Nc1ccncc1 | 0.56 nM | 1.4 nM | IC50 [1]: 133 nM
O=C(NCCCCCCS(=O)(=O)N(CCN1CCOCC1)CC1CCCCC1)NCc1cccnc1 | 0.17 nM | 0.93 nM | IC50 [1]: 11.8 nM
N#C/N=C(\NCCCCCC(=O)N(Cc1ccccc1)OCCN1CCOCC1)Nc1ccncc1 | 0.081 nM | 0.021 nM | 
C[C@H](CCCCCN/C(=N\C#N)Nc1ccncc1)C(=O)NOC1CCCCC1 | 3.9 nM | 38.3 nM | 
O=C(NCCCCCCS(=O)(=O)N(CCCN1CCOCC1)C1CCC1)NCc1cccnc1 | 1.7 nM | 8.7 nM | 
O=C(NCCCCCCS(=O)(=O)N(OCCN1CCOCC1)C1CCC1)NCc1cccnc1 | 2.2 nM | 11 nM | 
O=C(NCCCCCCCS(=O)(=O)N(OCCN1CCOCC1)C1CCCCC1)Nc1ccncc1 | 1.8 nM | 7.4 nM | 
N#C/N=C(\NCCCCCS(=O)(=O)N(OCCN1CCOCC1)C1CCCC1)Nc1ccncc1 | 0.022 nM | 0.041 nM | 
N#C/N=C(\NCCCCCCS(=O)(=O)N(OCCN1CCOCC1)C1CCCC1)Nc1ccncc1 | 0.0041 nM |  | 
O=S(=O)(CCCCCCNC(=S)Nc1ccncc1)N(OCCN1CCOCC1)C1CCCC1 | 0.16 nM | 0.31 nM | 
N#C/N=C(\NCCCCC[C@@H](Cc1ccccc1)C(=O)NOC1CCCCC1)Nc1ccncc1 | 0.32 nM | 5.3 nM | Stability (Plasma): Unstable
N#C/N=C(\NCCCCCCC(=O)N(OCCN1CCOCC1)C1CCCCC1)Nc1ccncc1 | 0.1 nM | 0.42 nM | IC50 [1]: 0.2 nM
N#CN=C(NCCCCCCOc1ccc(Cl)cc1)Nc1ccncc1 [CHS-828] | 0.56 nM | 1.6 nM | 
O=C(NCCCCCCC(=O)N(OCCN1CCOCC1)C1CCCCC1)NCc1cccnc1 | 0.27 nM | 0.37 nM | 
N#C/N=C(\NCCCCCCS(=O)(=O)N(OCCN1CCOCC1)C1CCCCC1)Nc1cccnc1 | 0.51 nM | 2.9 nM | 
O=C1C(=O)C(Nc2ccncc2)C1NCCCCCS(=O)(=O)N(OCCN1CCOCC1)C1CCCCC1 (stereo not given) | 0.57 nM | 35.8 nM | IC50 [1]: 49.6 nM
O=C(NCCCCCS(=O)(=O)N(OCCN1CCOCC1)C1CCCC1)NCc1cccnc1 | 2.7 nM | 7 nM | 
O=C1C(=O)C(Nc2ccncc2)C1NCCCCCCS(=O)(=O)N(OCCN1CCOCC1)C1CCCCC1 (stereo not given) | 0.49 nM | 9 nM | MTD at 120 h [2]: < 10 mg/kg; AUC [3]: 12500 ng·h/mL; MTD at 120 h [4]: < 10 mg/kg; clearance [5]: 66.6 mL/min/kg; Ratio IC50 (HCT-116 [6]): 128; Cmax [7]: 33500 ng/mL; half-life [8]: 12.6 min; Tmax [9]: 4.98 min; Vd [10]: 1.2 L/kg; IC50 (HCT-116 [11]): 39 nM; IC50 (HCT-116 [12]): > 5000 nM
N#C/N=C(\NCCCCCCS(=O)(=O)N(CCCN1CCOCC1)C1CCCCC1)Nc1ccncc1 | 0.16 nM | 0.11 nM | IC50 [1]: 2.4 nM
O=C(NCCCCCCCS(=O)(=O)N(OCCN1CCOCC1)C1CCCCC1)NCc1cccnc1 | 0.31 nM | 3.6 nM | 
O=C(NCCCCCS(=O)(=O)N(OCCN1CCOCC1)C1CCCCC1)NCc1cccnc1 | 4.6 nM | 6.5 nM | 
